Results as given in paper PMC5131535 (ACS chemical neuroscience, 2016).
Where “and” joins values, the source holds several entries; their conditions need not be identical. Equal values may be shown once. Entries after “also recorded” stand apart in the source; their conditions may differ.

Columns and labels:
Kir2.1 = biological target: T1, Kir2.1 (Homo sapiens, UniProt P63252); assay: Tl+ flux selectivity assay, Kir2.1; type: cell-based; settings: for Kir Channel Selectivity (Fold) 2.1: Thallium flux, Kir7.1 over Kir2.1
T1 sequence (P63252 1-427): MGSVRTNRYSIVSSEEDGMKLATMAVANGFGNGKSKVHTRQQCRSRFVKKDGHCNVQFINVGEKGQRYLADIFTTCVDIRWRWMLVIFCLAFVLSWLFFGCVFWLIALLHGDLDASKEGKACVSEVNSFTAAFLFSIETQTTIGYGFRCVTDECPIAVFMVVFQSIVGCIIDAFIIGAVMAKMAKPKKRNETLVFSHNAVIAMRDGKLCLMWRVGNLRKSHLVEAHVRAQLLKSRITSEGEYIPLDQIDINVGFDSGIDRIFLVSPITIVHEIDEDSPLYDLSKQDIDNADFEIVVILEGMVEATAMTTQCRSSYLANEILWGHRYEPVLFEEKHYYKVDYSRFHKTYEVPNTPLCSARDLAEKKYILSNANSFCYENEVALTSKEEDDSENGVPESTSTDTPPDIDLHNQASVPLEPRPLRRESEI
Outline: (§1)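 Tetracycline-inducible stable T-REx-HEK-293 lines, induced overnight with 1 µg/ml tetracycline in DMEM/10% dialyzed FBS. Cells loaded 1 hr with 1.2 µM Thallos-AM in HBSS/20 mM HEPES pH 7.3 with 0.01% Pluronic F-127. Baseline fluorescence (ex 470, em 540 nm) read at 1 Hz before adding stimulus buffer with 1.8 mM Tl₂SO₄. Traces normalized to first point and vehicle-subtracted; slope taken 5–20 s post-Tl⁺; IC50 by nonlinear regression of CRCs.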

Kir3.1/3.2 = biological target: T2, Kir3.1/3.2 (Homo sapiens, UniProt P48051+P48549); assay: Tl+ flux selectivity assay, Kir3.1/3.2; type: cell-based; settings: for Kir Channel Selectivity (Fold) 3.1/3.2: Thallium flux, Kir7.1 over Kir3.1/3.2
T2 sequence (P48549 1-501): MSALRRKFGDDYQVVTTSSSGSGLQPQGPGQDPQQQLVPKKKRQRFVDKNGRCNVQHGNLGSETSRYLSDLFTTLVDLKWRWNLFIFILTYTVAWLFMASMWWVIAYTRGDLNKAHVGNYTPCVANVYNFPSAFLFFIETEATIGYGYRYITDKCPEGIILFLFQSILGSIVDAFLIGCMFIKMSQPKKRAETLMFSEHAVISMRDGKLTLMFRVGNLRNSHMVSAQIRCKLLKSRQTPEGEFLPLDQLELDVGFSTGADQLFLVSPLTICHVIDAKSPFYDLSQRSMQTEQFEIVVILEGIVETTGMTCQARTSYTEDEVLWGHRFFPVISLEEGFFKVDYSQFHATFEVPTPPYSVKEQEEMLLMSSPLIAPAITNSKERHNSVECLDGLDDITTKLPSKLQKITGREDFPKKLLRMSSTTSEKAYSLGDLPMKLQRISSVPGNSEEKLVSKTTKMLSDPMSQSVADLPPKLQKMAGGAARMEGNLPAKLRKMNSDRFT
T2 sequence (P48051 1-423): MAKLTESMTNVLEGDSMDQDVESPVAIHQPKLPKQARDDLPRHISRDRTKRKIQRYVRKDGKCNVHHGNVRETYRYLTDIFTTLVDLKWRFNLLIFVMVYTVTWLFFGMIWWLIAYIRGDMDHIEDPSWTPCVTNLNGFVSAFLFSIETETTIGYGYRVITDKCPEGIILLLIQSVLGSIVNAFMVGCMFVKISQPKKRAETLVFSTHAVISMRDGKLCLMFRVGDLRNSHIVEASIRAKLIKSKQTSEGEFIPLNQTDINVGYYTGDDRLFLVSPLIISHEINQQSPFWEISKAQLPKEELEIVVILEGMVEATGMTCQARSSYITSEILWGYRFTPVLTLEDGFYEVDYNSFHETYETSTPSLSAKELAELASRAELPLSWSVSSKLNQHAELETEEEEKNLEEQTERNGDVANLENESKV

Dopamine D2S receptor = Dopamine D2S receptor (Homo sapiens, UniProt P14416); assay: Lead Profiling Screen; type: binding; settings: significant interaction
Chain of Dopamine D2S receptor (P14416 1-414 isoform P14416-2): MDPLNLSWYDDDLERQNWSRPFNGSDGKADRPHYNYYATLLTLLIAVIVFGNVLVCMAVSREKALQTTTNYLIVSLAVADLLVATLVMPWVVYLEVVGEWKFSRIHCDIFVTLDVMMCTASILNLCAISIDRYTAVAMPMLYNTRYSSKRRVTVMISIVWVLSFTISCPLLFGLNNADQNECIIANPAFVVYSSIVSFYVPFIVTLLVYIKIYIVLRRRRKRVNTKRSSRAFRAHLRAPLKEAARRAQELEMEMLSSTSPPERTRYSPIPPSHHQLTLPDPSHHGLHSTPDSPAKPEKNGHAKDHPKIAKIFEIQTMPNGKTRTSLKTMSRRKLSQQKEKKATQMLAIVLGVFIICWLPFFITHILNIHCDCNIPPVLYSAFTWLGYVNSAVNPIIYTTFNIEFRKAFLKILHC

hERG = hERG (Homo sapiens, UniProt Q12809); assay: Lead Profiling Screen; type: binding; settings: among 58 GPCRs, ion channels and transporters
Chain of hERG (Q12809 whole entry): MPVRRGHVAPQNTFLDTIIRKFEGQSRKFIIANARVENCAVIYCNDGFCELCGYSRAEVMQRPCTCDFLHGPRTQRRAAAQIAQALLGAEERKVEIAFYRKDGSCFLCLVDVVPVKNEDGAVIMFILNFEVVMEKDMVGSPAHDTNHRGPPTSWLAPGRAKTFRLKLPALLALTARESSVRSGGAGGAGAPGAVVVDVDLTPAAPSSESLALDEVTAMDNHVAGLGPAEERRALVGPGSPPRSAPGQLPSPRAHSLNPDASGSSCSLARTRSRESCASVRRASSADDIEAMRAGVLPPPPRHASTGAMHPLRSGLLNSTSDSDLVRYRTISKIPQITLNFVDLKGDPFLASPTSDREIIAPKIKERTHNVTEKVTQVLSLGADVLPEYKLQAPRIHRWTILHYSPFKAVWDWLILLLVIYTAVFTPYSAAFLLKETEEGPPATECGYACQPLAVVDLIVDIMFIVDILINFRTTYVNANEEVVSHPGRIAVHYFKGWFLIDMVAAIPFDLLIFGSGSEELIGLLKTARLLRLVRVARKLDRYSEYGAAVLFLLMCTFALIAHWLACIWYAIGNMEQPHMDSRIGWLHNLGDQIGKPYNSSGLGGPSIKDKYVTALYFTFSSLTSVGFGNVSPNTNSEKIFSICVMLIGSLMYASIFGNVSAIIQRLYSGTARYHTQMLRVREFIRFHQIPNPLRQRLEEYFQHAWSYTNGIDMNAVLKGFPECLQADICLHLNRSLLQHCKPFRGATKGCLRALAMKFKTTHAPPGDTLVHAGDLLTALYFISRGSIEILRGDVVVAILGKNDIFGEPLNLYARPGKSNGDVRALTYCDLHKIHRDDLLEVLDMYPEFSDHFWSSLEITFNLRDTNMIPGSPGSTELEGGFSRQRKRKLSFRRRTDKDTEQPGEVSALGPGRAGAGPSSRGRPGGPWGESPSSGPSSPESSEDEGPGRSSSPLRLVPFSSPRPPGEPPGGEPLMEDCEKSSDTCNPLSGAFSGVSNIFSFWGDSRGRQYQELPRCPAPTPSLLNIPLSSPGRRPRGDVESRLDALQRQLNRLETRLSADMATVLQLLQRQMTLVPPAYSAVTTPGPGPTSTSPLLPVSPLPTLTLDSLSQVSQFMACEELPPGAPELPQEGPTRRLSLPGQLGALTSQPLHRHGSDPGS

[1] = CNS distribution study in mice; type: in vivo, mouse; settings: average of four mice
[2] = Protein binding in plasma; settings: rat
[3] = Protein binding in plasma; settings: mouse
Kir7.1-WT = Kir7.1-WT (Homo sapiens, UniProt O60928); assay: Whole-cell patch clamp, Kir7.1-WT; type: cell-based; settings: read-out: Kir7.1-WT IC50, -120 mV
Chain of Kir7.1-WT (O60928 whole entry, the tested form may be a part): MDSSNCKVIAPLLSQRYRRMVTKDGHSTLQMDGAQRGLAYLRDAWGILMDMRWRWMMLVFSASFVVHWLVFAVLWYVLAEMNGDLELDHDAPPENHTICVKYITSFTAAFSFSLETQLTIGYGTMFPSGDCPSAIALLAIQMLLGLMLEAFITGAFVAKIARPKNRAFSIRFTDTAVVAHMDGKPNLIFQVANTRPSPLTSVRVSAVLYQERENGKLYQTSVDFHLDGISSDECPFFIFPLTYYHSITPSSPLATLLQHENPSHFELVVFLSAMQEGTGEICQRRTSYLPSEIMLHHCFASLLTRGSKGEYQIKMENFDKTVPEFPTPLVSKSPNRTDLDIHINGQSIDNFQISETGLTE
Outline: (§2)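 Human Kir7.1 (WT or mutant) was transiently co-transfected with EGFP into HEK-293T cells, which were replated next day on poly-L-lysine coverslips. Whole-cell clamp used bath 5 mM KCl, pH 7.4, and pipette 135 mM KCl, pH 7.3. Cells were held at −75 mV, stepped 500 ms to −120 mV, then ramped to 120 mV, every 5 s. Increasing test-compound doses were superfused, then BaCl₂ block; current read at −120 mV; variable-slope Hill fit, mean of n = 5.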

Kir7.1 E149Q/M125R = Kir7.1 E149Q/M125R (Homo sapiens, UniProt O60928, E149Q/M125R); assay: Whole-cell patch clamp, Kir7.1 E149Q/M125R mutant; type: cell-based; settings: -120 mV
Chain of Kir7.1 E149Q/M125R (O60928 whole entry M125R/E149Q): as the sequence (O60928 whole entry, the tested form may be a part) above, with M125R, E149Q counted along it
Outline: as §2

Kir7.1 pore mutants [4] = biological target: Kir7.1 pore mutants (Homo sapiens, UniProt O60928, A161S); type: cell-based; settings: 3 µM, -120 mV
Chain of Kir7.1 pore mutants (Homo sapiens, UniProt O60928, A161S) (O60928 whole entry A161S): as the sequence (O60928 whole entry, the tested form may be a part) above, with A161S counted along it
Outline: (§3)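 Single pore-lining residues were mutated on a WT or M125R Kir7.1 background and expressed transiently with EGFP in HEK-293T cells. The whole-cell step-ramp protocol from a −75 mV holding potential was used, with test compound at 3 µM. Read-out was % inhibition of current at −120 mV, mean ± SEM, tested against the respective parent channel (P < 0.05).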

Kir7.1 pore mutants [5] = biological target: Kir7.1 pore mutants (Homo sapiens, UniProt O60928, I160M); type: cell-based; settings: 3 µM, -120 mV
Chain of Kir7.1 pore mutants (Homo sapiens, UniProt O60928, I160M) (O60928 whole entry I160M): as the sequence (O60928 whole entry, the tested form may be a part) above, with I160M counted along it
Outline: as §3

Kir7.1 pore mutants [6] = biological target: Kir7.1 pore mutants (Homo sapiens, UniProt O60928, L146V); type: cell-based; settings: 3 µM, -120 mV
Chain of Kir7.1 pore mutants (Homo sapiens, UniProt O60928, L146V) (O60928 whole entry L146V): as the sequence (O60928 whole entry, the tested form may be a part) above, with L146V counted along it
Outline: as §3

Kir7.1 pore mutants [7] = biological target: Kir7.1 pore mutants (Homo sapiens, UniProt O60928, T153C); type: cell-based; settings: 3 µM, -120 mV
Chain of Kir7.1 pore mutants (Homo sapiens, UniProt O60928, T153C) (O60928 whole entry T153C): as the sequence (O60928 whole entry, the tested form may be a part) above, with T153C counted along it
Outline: as §3

Kir7.1 pore mutants [8] = type: cell-based, human; settings: 3 µM, -120 mV
Outline: as §3

Kir1.1 = Kir1.1 (Rattus norvegicus, UniProt P35560); assay: Tl+ flux selectivity assay, Kir1.1; type: cell-based
Chain of Kir1.1 (P35560 whole entry): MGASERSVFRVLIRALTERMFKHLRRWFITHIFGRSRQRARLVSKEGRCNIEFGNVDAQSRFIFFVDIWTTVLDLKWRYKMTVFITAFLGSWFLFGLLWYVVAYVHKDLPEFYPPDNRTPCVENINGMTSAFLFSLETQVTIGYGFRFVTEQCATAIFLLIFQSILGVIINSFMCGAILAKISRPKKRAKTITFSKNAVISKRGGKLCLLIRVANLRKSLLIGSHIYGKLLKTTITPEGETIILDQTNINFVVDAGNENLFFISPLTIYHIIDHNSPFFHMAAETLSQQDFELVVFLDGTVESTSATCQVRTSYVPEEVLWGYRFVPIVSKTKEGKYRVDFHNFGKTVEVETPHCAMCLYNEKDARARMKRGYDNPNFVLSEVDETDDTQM
Outline: as §1

CC(C)OC(=O)NC1CCN(Cc2cc(Cl)c3cccnc3c2O)CC1 [Compound 19, iso-Propyl (1-((5-chloro-8-hydroxyquinolin-7-yl)methyl)piperidin-4-yl)carbamate]
Kir Channel Selectivity (Fold) 2.1 (Kir2.1): at least 23 Fold | Kir Channel Selectivity (Fold) 2.1 (Kir2.1; listed as 19 (ML418)): >23 Fold | Kir Channel Selectivity (Fold) 3.1/3.2 (Kir3.1/3.2): at least 23 Fold | Kir Channel Selectivity (Fold) 3.1/3.2 (Kir3.1/3.2; listed as 19 (ML418)): >23 Fold | Radioligand displacement, Dopamine D2S receptor (Dopamine D2S receptor): > 50% | Ancillary pharmacology, hERG (hERG): clean ancillary pharmacology | brain concentration [1]: 323.9 ng/g | fraction unbound [2]: 0.088 | fraction unbound [3]: 0.114

Oc1c(CN2CCC(Cc3ccccc3)CC2)cc(Cl)c2cccnc12 [VU714]
IC50 (Kir7.1-WT): 1.4 µM and ~2 µM | Effect of mutation E149Q/M125R on sensitivity (Kir7.1 E149Q/M125R; 3 µM): partial, albeit significant (P<0.05), loss of sensitivity | IC50 (Kir7.1 E149Q/M125R; read-out: Kir7.1-M125R-E149Q IC50, patch clamp): 18.1 µM and ~18 µM | Effect of mutation A161S on Kir7.1 inhibition (Kir7.1 pore mutants [4]): no effect | Effect of mutation I160M on Kir7.1 inhibition (Kir7.1 pore mutants [5]): no effect | Effect of mutation L146V on Kir7.1 inhibition (Kir7.1 pore mutants [6]): no effect | Effect of mutation T153C/WT on channel inhibition (Kir7.1 pore mutants [7]): increased channel inhibition | Effect of double mutation E149Q and A150S on sensitivity (Kir7.1 pore mutants [8]): additive loss of VU714 sensitivity; also recorded: virtually eliminated block of the channel | Effect of mutation E149D on block (Kir7.1 pore mutants [8]): no effect on block | Kir1.1 (ROMK) IC50 (Tl+ flux) (Kir1.1): weakly inhibited | IC50 (Kir1.1; read-out: Kir1.1 (ROMK) IC50 (Tl+ flux)): 16 µM | Kir2.1 IC50 (Tl+ flux) (Kir2.1): insensitive | Kir Channel Selectivity (Fold) 2.1 (Kir2.1): >5 Fold | IC50 (Kir2.1; read-out: Kir2.1 IC50 (Tl+ flux)): > 30 µM | Kir Channel Selectivity (Fold) 3.1/3.2 (Kir3.1/3.2): >5 Fold | IC50 (Kir3.1/3.2; read-out: Kir3.1/3.2 IC50 (Tl+ flux)): > 30 µM
